Converted amounts (≈) assume the structure as drawn.
What was measured:
Format in all cases: functional
[1] = test system: Bacillus subtilis; assay: Antimicrobial activity against Bacillus subtilis ATCC 6633 after 24 to 48 hrs by agar dilution method
How it was run: (§1)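 MIC determined by conventional agar dilution on ISP2 medium; bacterial plates incubated at 37 °C and read for growth inhibition after 24-48 h; each test repeated four times.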

[2] = test system: Heyndrickxia coagulans; assay: Antimicrobial activity against Bacillus coagulans CIP 6625 after 24 to 48 hrs by agar dilution method; how it was run: as §1
[3] = test system: Micrococcus luteus; assay: Antimicrobial activity against Micrococcus luteus ATCC 9314 after 24 to 48 hrs by agar dilution method; how it was run: as §1
[4] = test system: Staphylococcus aureus; assay: Antimicrobial activity against Staphylococcus aureus CIP 7625 after 24 to 48 hrs by agar dilution method; how it was run: as §1
[5] = test system: Listeria monocytogenes; assay: Antimicrobial activity against Listeria monocytogenes CIP 82110 after 24 to 48 hrs by agar dilution method; how it was run: as §1
[6] = test system: Escherichia coli; assay: Antimicrobial activity against Escherichia coli ATCC 10536 after 24 to 48 hrs by agar dilution method; how it was run: as §1
[7] = test system: Klebsiella pneumoniae; assay: Antimicrobial activity against Klebsiella pneumoniae CIP 82.91 after 24 to 48 hrs by agar dilution method; how it was run: as §1
[8] = test system: Salmonella enterica; assay: Antimicrobial activity against Salmonella enterica CIP 81.3 after 24 to 48 hrs by agar dilution method; how it was run: as §1
[9] = test system: Pseudomonas aeruginosa; assay: Antimicrobial activity against Pseudomonas aeruginosa CIP A22 after 24 to 48 hrs by agar dilution method; how it was run: as §1
[10] = test system: Agrobacterium tumefaciens; assay: Antimicrobial activity against Agrobacterium tumefaciens no. 2410 LB after 24 to 48 hrs by agar dilution method; how it was run: as §1
[11] = test system: Umbelopsis ramanniana; assay: Antimicrobial activity against Mucor ramannianus NRRL 1829 after 48 to 72 hrs by agar dilution method
How it was run: (§2)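 Filamentous fungi and yeasts tested by conventional agar dilution on ISP2 medium to give MIC; plates incubated at 28 °C and read after 48-72 h; each test repeated four times.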

[12] = test system: Penicillium expansum; assay: Antimicrobial activity against Penicillium expansum after 48 to 72 hrs by agar dilution method; how it was run: as §2
[13] = test system: Aspergillus carbonarius; assay: Antimicrobial activity against Aspergillus carbonarius M333 after 48 to 72 hrs by agar dilution method; how it was run: as §2
[14] = test system: Fusarium oxysporum; assay: Antimicrobial activity against Fusarium oxysporum f.sp. lini (Foln 3-5) after 48 to 72 hrs by agar dilution method; how it was run: as §2
[15] = test system: Fusarium verticillioides; assay: Antimicrobial activity against Fusarium moniliforme after 48 to 72 hrs by agar dilution method; how it was run: as §2
[16] = test system: Fusarium equiseti; assay: Antimicrobial activity against Fusarium equiseti after 48 to 72 hrs by agar dilution method; how it was run: as §2
[17] = test system: Fusarium culmorum; assay: Antimicrobial activity against Fusarium culmorum after 48 to 72 hrs by agar dilution method; how it was run: as §2
[18] = test system: Fusarium graminearum; assay: Antimicrobial activity against Fusarium graminearum after 48 to 72 hrs by agar dilution method
How it was run: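 Agar dilution MIC on ISP2 medium; fungal plates incubated 48-72 h at 28 °C; each test repeated four times.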

[19] = test system: Candida albicans; assay: Antimicrobial activity against Candida albicans IPA 200 after 48 to 72 hrs by agar dilution method; how it was run: as §2
[20] = test system: Saccharomyces cerevisiae; assay: Antimicrobial activity against Saccharomyces cerevisiae ATCC 4226 after 48 to 72 hrs by agar dilution method; how it was run: as §2

SMILES	MIC [1]	MIC [2]	MIC [3]	MIC [4]	MIC [5]	MIC [6]	MIC [7]	MIC [8]	MIC [9]	MIC [10]	MIC [11]	MIC [12]	MIC [13]	MIC [14]	MIC [15]	MIC [16]	MIC [17]	MIC [18]	MIC [19]	MIC [20]
Cn1c2cssc-2c(NC=O)c1=O [FORMYLPYRROTHINE]	2 µg/mL (≈ 9.33 µM)	2 µg/mL (≈ 9.33 µM)	3 µg/mL (≈ 14 µM)	2 µg/mL (≈ 9.33 µM)	20 µg/mL (≈ 93.3 µM)	40 µg/mL (≈ 187 µM)	> 100 µg/mL	> 100 µg/mL	> 100 µg/mL	> 100 µg/mL	10 µg/mL (≈ 46.7 µM)	3 µg/mL (≈ 14 µM)	50 µg/mL (≈ 233 µM)	30 µg/mL (≈ 140 µM)	75 µg/mL (≈ 350 µM)	10 µg/mL (≈ 46.7 µM)	10 µg/mL (≈ 46.7 µM)	40 µg/mL (≈ 187 µM)	75 µg/mL (≈ 350 µM)	75 µg/mL (≈ 350 µM)
CCC(=O)Nc1c2sscc-2n(C)c1=O [AUREOTHRICIN]	20 µg/mL (≈ 82.5 µM)	20 µg/mL (≈ 82.5 µM)	20 µg/mL (≈ 82.5 µM)	100 µg/mL (≈ 413 µM)	> 100 µg/mL	75 µg/mL (≈ 310 µM)	> 100 µg/mL	> 100 µg/mL	> 100 µg/mL	> 100 µg/mL	20 µg/mL (≈ 82.5 µM)	20 µg/mL (≈ 82.5 µM)	40 µg/mL (≈ 165 µM)	40 µg/mL (≈ 165 µM)	75 µg/mL (≈ 310 µM)	20 µg/mL (≈ 82.5 µM)	20 µg/mL (≈ 82.5 µM)	75 µg/mL (≈ 310 µM)	75 µg/mL (≈ 310 µM)	40 µg/mL (≈ 165 µM)
CCCCC(=O)Nc1c2sscc-2n(C)c1=O [VALERYLPYRROTHINE]	20 µg/mL (≈ 74 µM)	20 µg/mL (≈ 74 µM)	40 µg/mL (≈ 148 µM)	75 µg/mL (≈ 277 µM)	> 100 µg/mL	> 100 µg/mL	> 100 µg/mL	> 100 µg/mL	> 100 µg/mL	> 100 µg/mL	10 µg/mL (≈ 37 µM)	20 µg/mL (≈ 74 µM)	20 µg/mL (≈ 74 µM)	50 µg/mL (≈ 185 µM)	75 µg/mL (≈ 277 µM)	20 µg/mL (≈ 74 µM)	20 µg/mL (≈ 74 µM)	75 µg/mL (≈ 277 µM)	20 µg/mL (≈ 74 µM)	10 µg/mL (≈ 37 µM)

— ChEMBL document CHEMBL1165988, “Dithiolopyrrolone antibiotic formation induced by adding valeric acid to the culture broth of Saccharothrix algeriensis” (2010)
